Rows were chosen to be rich in hits. Some 3.9% of all compounds tested hit in one or more screens of this group.
Jurkat NFkB inh – inhibitors of induced NF-kB luciferase reporter, primary screen, TCR NF-kB activation inhibitor project, cell-based, luminescence, uHTS | Jurkat, PMA/ionomycin-induced NF-kB luciferase reporter | inhibition, % at 4 µM | hit rate 0.53% among 330,000 | AID 435003, 2010; in the data active = inhibition above about 50%
XBP1 UPR activ – activators of adaptive XBP1 UPR arm, primary screen, cell-based, CHO-XBP1 luciferase reporter, luminescence, uHTS. hit rate 0.33% among 330,000. activation, % at 20 µM. AID 463104, 2010. IRE1-XBP1 UPR activation; percent of tunicamycin response, DMSO as zero;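 active = versus positive control, 20 µM dose yields 30% or more activation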;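 also: 100% = tunicamycin at 10 µg/mL and 0% = DMSO only wells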
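Signal: luciferase luminescence; Assay system: CHO-XBP1 luciferase reporter cells; Amount: one thousand reporter cells per well; Dosing: 20 µM single concentration, DMSO 1%; Benchmarks: high control tunicamycin 10 µg/mL final, low control DMSO vehicle only; Schedule: 6 h compound exposure at 37 °C, 5% CO2; Evaluation: percent activation relative to tunicamycin reference.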
CHOP inh – inhibitors of CHOP promoter induction, primary screen, cell-based, unfolded protein response, luciferase reporter; CHO-K1 CHOP-promoter luciferase, tunicamycin-induced, 15-18 h; inhibition, % at 10 µM; hit rate 3.8% among 220,000; AID 2732, 2010;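 active = compounds that reduced the stress-induced luciferase reporter signal by more than about 70% of percent inhibition, limit read from the data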;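 also: 0% = tunicamycin plus vehicle and 100% = wells without tunicamycin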
UPR CHOP act – activators of apoptotic CHOP UPR arm, primary screen, cell-based, CHO-CHOP luciferase reporter, luminescence, uHTS; UPR activation; percent of tunicamycin response over DMSO baseline; activation, % at 10 µM; hit rate 0.34% among 330,000;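 active = at 10 µM dose, activation of 40% or more, normalized to positive control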;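 also: 100% = tunicamycin at 10 µg/mL and 0% = DMSO alone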
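System: CHO-CHOP luciferase reporter cell line; amount: 500 cells/well; buffer or medium: F12 medium containing 10% fetal bovine serum; incubation: 6 h compound exposure at 37 °C after overnight seeding; measured by: luciferase luminescence after 10 min with Steady-Glo reagent; evaluation: % reporter activation, DMSO baseline versus tunicamycin full activation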
Gli-Sufu block – Gli-Sufu pathway antagonists, primary screen, luciferase luminescence, Sufu-KO-LIGHT cells, uHTS; Sufu-KO-LIGHT fibroblasts, Gli luciferase reporter luminescence; inhibition, % at 5 µM; hit rate 0.74% among 340,000; AID 588413, 2011;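 active = inhibition above about 55%, limit read from the data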;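 also: 0% = DMSO-treated cells and 100% = wells with medium but no cells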
697 NFkB inh – inhibitors of PMA/ionomycin-induced NF-kB reporter, 697 cells, primary screen, B-cell NF-kB inhibitor project, cell-based, luminescence, uHTS | inhibition, % at 4 µM | hit rate 0.33% among 330,000 | 697 B-cell NF-kB luciferase reporter, 16 h; in the data active = inhibition above about 35%
Active calls of the source: *; . = no result shown.

SMILES	Jurkat NFkB inh	XBP1 UPR activ	CHOP inh	UPR CHOP act	Gli-Sufu block	697 NFkB inh
COc1ccc(S(=O)(=O)Nc2ccc(F)cc2)cc1N(C)S(=O)(=O)c1ccc(Cl)cc1	20.9	-1.9	50.9	-0.4	-1.3	-8.0
Cc1cc(C)c(OCC(=O)N/N=C/c2ccc3c(c2)OCO3)c(C)c1	23.8	0.8	72.6*	-1.2	-5.8	1.0
CCOc1ccc2oc(C(=O)OCC(=O)NC(=O)NC3CCCC3)c(C)c2c1	-0.4	1.6	72.6*	1.1	-2.6	16.5
Cc1cc(Br)ccc1SCC(=O)OC/C(O)=C(\C#N)c1nc2ccccc2[nH]1	39.5	-0.5	101.5*	0.8	-9.7	-2.3
O=C1CC2(CCCCC2)Oc2ccc(Cl)cc21	-0.3	-1.5	.	-0.5	2.4	9.6
Cc1cccc(C)c1NC(=O)COC(=O)c1ccc(N2CCCC2)c([N+](=O)[O-])c1	15.3	-1.7	80.4*	0.8	0.9	-2.3
COc1ccc(C(=O)OCC(=O)N(C)C2CCS(=O)(=O)C2)cc1Br (centres undefined)	0.3	1.6	.	-1.0	0.3	-9.2
NS(=O)(=O)c1ccc(CCNC(=O)C(=O)c2cn(CC(=O)N3CCCC3)c3ccccc23)cc1	17.0	-7.9	.	2.1	2.3	-8.5
O=C(N/N=C/c1cccc(Oc2ccccc2)c1)c1ccccc1Br	-3.4	-0.4	84.1*	-1.5	35.0	-60.3
Cc1cccc(Nc2nc(N)c([N+](=O)[O-])c(NCc3ccco3)n2)c1	47.5	2.8	96.0*	5.9	-8.6	-64.6
O=c1[nH]c(=O)c2nc3c4ccccc4c4ccccc4c3nc2[nH]1	-7.5	1.7	77.6*	3.5	-8.8	-21.3
CC(C)C(=O)NC(c1ccc(Cl)cc1Cl)c1ccc2cccnc2c1O (centres undefined)	46.6	-0.2	.	2.2	27.9	-26.1
O=C(CSc1nnc(Cc2ccccc2)n1Cc1ccco1)NC12CC3CC(CC(C3)C1)C2	14.5	-0.4	72.0*	0.5	6.1	0.2
COc1ccc(Cn2nc(-c3ccccc3)c(N3CCCCC3)cc2=O)cc1	-6.9	-0.6	74.0*	-2.8	3.2	-4.2
COc1ccccc1C(C(C(=O)c1ccccc1)N1CCOCC1)N1CCOCC1 (centres undefined)	.	.	.	.	6.7	.
COc1cccc(CN2CC(C(=O)NCC3CCOCC3)CCC2=O)c1 (centres undefined)	2.2	-3.0	.	-1.3	-4.6	-6.3
CCN1CCN(c2ccc(N3CCN(S(=O)(=O)c4ccc(C)c([N+](=O)[O-])c4)CC3)nn2)CC1	-2.2	-3.0	.	1.9	28.3	-18.2
CC1Oc2ccccc2N(Cc2ccccc2F)C1=O (centres undefined)	6.6	-1.1	36.0	0.7	.	15.9
Cc1ccc(S(=O)(=O)Cc2ccc(C(=O)N3CCN(c4cc(C)ccc4C)CC3)o2)cc1	.	.	95.4*	.	2.8	.
CC(NC(=O)CCc1nnc(Cc2cccc(C(F)(F)F)c2)o1)C1CC1 (centres undefined)	-35.1	0.1	-7.6	2.7	13.3	-36.7
Cc1cccc(NC(=O)c2ccc3c(Cl)c4c(nc3c2)CCCC4)n1	-125.6	0.7	56.4	-2.4	-39.8	-210.3
Cn1c(SCc2ccccc2)nc(C(F)(F)F)cc1=O	-15.1	2.0	28.5	-2.1	8.0	-2.0
COc1ccc(S(=O)(=O)Nc2ccc(NC(C)=O)cc2)cc1	7.2	-0.7	5.5	0.2	2.5	13.5
O=C(Cc1c(Cl)cccc1Cl)Nc1ccncc1	8.7	-6.8	.	0.3	-6.7	17.4
CCCc1cc(=O)[nH]c(SCC(=O)Nc2cc(S(=O)(=O)N3CCCCC3)ccc2Cl)n1	.	.	.	.	-6.5	.
SMILES	Jurkat NFkB inh	XBP1 UPR activ	CHOP inh	UPR CHOP act	Gli-Sufu block	697 NFkB inh
CSc1cccc(NC(=O)COC(=O)c2ccccn2)c1	-7.4	-1.4	.	-1.8	.	-5.2
CC1/C(=N/O)CC(c2ccccc2)N(C)C1c1ccccc1 (centres undefined)	20.0	0.7	93.4*	1.9	8.0	1.0
CC(C)(Oc1ccc(Cl)cc1)C(=O)OCC(=O)Nc1ncc(Cl)cc1Cl	6.8	-1.9	74.8*	-1.8	-3.1	15.7
Cc1cccc(-c2noc(CN(C(=O)c3ccc4c(c3)OCO4)C(C)C)n2)c1	8.3	2.2	32.3	-1.4	5.3	-28.1
CCCCN(CCCC)C1=Nc2ccccc2N/C1=C(/C#N)C(=O)OCC	7.0	-4.3	72.1*	-1.1	8.6	-14.5
COc1c(F)c(F)c(C(=O)Nc2ccc(N3CCN(Cc4ccccc4)CC3)cc2)c(F)c1F	15.8	0.3	87.5*	3.9	8.7	-13.8
Fc1ccc(CNCc2ccc3c(c2)OCO3)cc1	-15.9	-1.3	.	0.6	-2.9	5.2
Cc1cc(OCc2nc(-c3cccnc3)no2)c(C)cc1Br	4.5	5.3	86.2*	2.7	19.8	-6.0
COc1cccc(CN2CCN(CC#Cc3ccccc3)CC2CCO)c1 (centres undefined)	0.6	-2.2	.	-0.5	3.9	1.8
CC1CC(C)CN(S(=O)(=O)c2ccc3c(c2)NC(=O)C(C)C(=O)N3)C1 (centres undefined)	-4.4	0.0	.	-1.4	-2.3	7.4
Cn1c(N)c(C(=O)Nc2ccccc2F)sc1=S	-5.8	-2.0	1.5	0.6	2.2	-15.8
Cc1nnsc1S(=O)c1ccc(Br)cc1 (centres undefined)	-7.3	-6.9	.	3.7	4.5	-7.6
CCc1ccc(NC(=O)CSc2nc3cc(C(=O)OC)ccc3c(=O)n2CC2CCCO2)cc1 (centres undefined)	10.3	6.2	93.6*	1.0	10.8	2.7
O=C(Nc1ccc(Cl)cc1Cl)NC1CCN(S(=O)(=O)c2ccc(F)cc2)CC1	-12.3	3.7	81.1*	-1.2	5.0	7.2
Cc1csc(NC(=O)CSc2nnc(NC(=O)COc3ccc(Cl)cc3)s2)n1	-16.1	-0.5	93.4*	8.4	4.5	9.2
COc1ccc(/C=N/N2CCOCC2)cc1O	-14.8	3.3	-26.3	3.3	-1.3	-0.5
CCCCCCCCn1c(N2CCN(c3cccc(Cl)c3)CC2)nc2c1c(=O)[nH]c(=O)n2C	3.4	0.7	6.2	2.4	8.2	-11.6
Cc1ccc(-c2cc(C(=O)Nc3ccc(S(=O)(=O)Nc4cc(C)on4)cc3)c3ccccc3n2)c(C)c1	10.4	-4.4	51.1	-1.8	4.1	25.7
CC(CNCc1ccc2c(c1)OCO2)NCc1ccc2c(c1)OCO2 (centres undefined)	8.2	-2.2	85.3*	-2.2	4.0	-11.3
